Reference: article PMC5599994 (Clinical Pharmacology in Drug Development, 2017)
Values joined by “and” are separate entries in the source; they are usually repeats but may differ in a detail not shown here. Equal values may be shown once.

Columns and labels:
[1] = format: in vivo, human; settings: plasma; midazolam 7.5 mg oral single dose alone, day 1
CYP3A4 = assay: Clinical drug-drug interaction: ratio; format: in vivo, human; settings: (midazolam + tenapanor)/midazolam; tenapanor 15 mg twice daily; healthy volunteers
CYP1A2 mRNA = assay: CYP mRNA induction in HepaRG cell cultures; format: in vitro ADME, human; settings: 24 hours
CYP2B6 mRNA = assay: CYP mRNA induction in HepaRG cell cultures; format: in vitro ADME, human; settings: 24 hours; for maximal increase in CYP2B6 mRNA levels relative to vehicle control: positive controls
Safety and tolerability = format: in vivo, human
[2] = patients with CKD stage 5D on dialysis; in 387 of 390 serum samples; cited from earlier work
CYP2C8 = target: T1, CYP2C8 (Homo sapiens, UniProt P10632); assay: Reversible CYP inhibition in human liver microsomes, amodiaquine marker; format: in vitro ADME
T1 sequence (P10632 1-490): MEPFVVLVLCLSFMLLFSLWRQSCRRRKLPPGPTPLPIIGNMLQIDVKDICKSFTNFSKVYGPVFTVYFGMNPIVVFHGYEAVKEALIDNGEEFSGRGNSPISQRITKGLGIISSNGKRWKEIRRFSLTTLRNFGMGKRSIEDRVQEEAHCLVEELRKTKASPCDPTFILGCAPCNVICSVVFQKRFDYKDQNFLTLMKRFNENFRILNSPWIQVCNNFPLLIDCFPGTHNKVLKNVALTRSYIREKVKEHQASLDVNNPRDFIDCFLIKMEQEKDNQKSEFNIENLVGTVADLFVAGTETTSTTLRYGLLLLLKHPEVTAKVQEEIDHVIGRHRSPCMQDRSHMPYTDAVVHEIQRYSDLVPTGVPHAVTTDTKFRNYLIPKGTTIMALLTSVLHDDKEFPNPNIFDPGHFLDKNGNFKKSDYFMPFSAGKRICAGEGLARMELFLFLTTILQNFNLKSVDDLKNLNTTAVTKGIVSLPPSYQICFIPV
How it was run: (§1)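 Pooled human liver microsomes (150 donors) with NADPH, 10 min at 37°C, using a substrate cocktail at or below KM: bupropion 80 μM (CYP2B6), amodiaquine 2 μM (CYP2C8), nifedipine 25 μM. Test compound was run at six levels, 0.1–30 μM, in triplicate. TCA quench, then metabolite by LC-MS/MS (MRM). IC50 came from a fit of % DMSO-control activity against log concentration; inhibition only at 30 μM was reported as >30 μM.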

CYP3A4 mRNA = settings: HepaRG, 24 hours
CYP2C9 = CYP2C9 (Homo sapiens, UniProt P11712); assay: Reversible CYP inhibition in human liver microsomes, diclofenac marker; format: in vitro ADME
How it was run: (§2)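 A cocktail at or below KM was incubated 5 min at 37°C with NADPH in 150-donor pooled human liver microsomes: phenacetin 30 μM (CYP1A2), diclofenac 10 μM (CYP2C9), (S)-mephenytoin 35 μM (CYP2C19), bufuralol 5 μM (CYP2D6), midazolam 3 μM (CYP3A4/5). Test compound was run at 0.1–30 μM (six levels), in triplicate. TCA quench, then LC-MS/MS (MRM) of metabolites. IC50 was fitted from % of DMSO-control activity versus log concentration; inhibition only at top concentration was reported as >30 μM.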

CYP2B6 = target: T2, CYP2B6 (Homo sapiens, UniProt P20813); assay: Reversible CYP inhibition in human liver microsomes, bupropion marker; format: in vitro ADME
T2 sequence (P20813 1-491): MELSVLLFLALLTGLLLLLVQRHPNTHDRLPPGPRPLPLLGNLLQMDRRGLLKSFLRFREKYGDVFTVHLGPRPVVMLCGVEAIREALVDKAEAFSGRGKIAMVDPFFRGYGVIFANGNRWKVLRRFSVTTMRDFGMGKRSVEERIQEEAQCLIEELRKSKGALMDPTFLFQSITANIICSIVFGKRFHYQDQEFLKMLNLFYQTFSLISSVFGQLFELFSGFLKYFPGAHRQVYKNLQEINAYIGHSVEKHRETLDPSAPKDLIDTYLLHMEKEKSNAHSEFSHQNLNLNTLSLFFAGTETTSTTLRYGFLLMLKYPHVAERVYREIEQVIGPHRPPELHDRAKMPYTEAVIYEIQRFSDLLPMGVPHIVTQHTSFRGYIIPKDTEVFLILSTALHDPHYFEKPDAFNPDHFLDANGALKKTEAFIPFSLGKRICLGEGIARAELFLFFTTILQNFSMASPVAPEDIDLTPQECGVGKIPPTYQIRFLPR
How it was run: as §1

CYP1A2 = target: T3, CYP1A2 (Homo sapiens, UniProt P05177); assay: Reversible CYP inhibition in human liver microsomes, phenacetin marker; format: in vitro ADME; settings: probe phenacetin 30 μM (paracetamol formation)
T3 sequence (P05177 1-516): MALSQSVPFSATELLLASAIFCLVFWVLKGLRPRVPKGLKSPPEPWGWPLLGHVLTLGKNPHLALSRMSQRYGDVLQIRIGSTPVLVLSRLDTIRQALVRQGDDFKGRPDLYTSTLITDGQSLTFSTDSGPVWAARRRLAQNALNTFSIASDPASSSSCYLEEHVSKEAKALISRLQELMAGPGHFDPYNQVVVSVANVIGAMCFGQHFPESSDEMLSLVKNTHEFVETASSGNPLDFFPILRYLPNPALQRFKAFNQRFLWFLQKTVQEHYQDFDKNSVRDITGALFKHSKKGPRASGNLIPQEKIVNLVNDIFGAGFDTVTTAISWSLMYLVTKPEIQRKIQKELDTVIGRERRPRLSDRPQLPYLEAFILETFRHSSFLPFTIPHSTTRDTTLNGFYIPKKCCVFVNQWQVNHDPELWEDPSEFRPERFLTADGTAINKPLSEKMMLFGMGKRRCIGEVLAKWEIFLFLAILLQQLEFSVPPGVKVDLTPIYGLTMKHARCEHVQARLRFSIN
How it was run: as §2

CYP3A4/5 = format: in vitro ADME; settings: human, human liver microsomes, probe midazolam 3 μM (1-OH-midazolam formation)
How it was run: as §2

CYP2D6 = CYP2D6 (Homo sapiens, UniProt P10635); assay: Reversible CYP inhibition in human liver microsomes, bufuralol marker; format: in vitro ADME
How it was run: as §2

HepaRG cells = assay: Cytotoxicity in the HepaRG induction experiments; format: cell-based, human
CYP2C19 = CYP2C19 (Homo sapiens, UniProt P33261); assay: Reversible CYP inhibition in human liver microsomes; format: in vitro ADME
How it was run: as §2

[3] = concentrations of up to 20 μM, all experiments
[4] = tenapanor 15 mg twice daily alone

CYP2C19, sequence (P33261 whole entry): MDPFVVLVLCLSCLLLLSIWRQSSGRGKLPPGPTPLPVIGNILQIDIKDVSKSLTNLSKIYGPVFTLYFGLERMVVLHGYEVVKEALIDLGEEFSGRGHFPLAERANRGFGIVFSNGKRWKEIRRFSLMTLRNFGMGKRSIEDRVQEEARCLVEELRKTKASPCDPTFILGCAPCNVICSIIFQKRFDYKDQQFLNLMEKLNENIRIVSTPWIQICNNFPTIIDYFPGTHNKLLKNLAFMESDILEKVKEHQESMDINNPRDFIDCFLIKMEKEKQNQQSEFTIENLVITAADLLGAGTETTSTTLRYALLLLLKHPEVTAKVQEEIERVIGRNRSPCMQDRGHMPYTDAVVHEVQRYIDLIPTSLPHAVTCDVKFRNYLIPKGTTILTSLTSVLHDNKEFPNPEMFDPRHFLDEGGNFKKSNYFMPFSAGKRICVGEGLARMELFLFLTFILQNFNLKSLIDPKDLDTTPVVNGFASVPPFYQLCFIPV
CYP2D6, sequence (P10635 whole entry): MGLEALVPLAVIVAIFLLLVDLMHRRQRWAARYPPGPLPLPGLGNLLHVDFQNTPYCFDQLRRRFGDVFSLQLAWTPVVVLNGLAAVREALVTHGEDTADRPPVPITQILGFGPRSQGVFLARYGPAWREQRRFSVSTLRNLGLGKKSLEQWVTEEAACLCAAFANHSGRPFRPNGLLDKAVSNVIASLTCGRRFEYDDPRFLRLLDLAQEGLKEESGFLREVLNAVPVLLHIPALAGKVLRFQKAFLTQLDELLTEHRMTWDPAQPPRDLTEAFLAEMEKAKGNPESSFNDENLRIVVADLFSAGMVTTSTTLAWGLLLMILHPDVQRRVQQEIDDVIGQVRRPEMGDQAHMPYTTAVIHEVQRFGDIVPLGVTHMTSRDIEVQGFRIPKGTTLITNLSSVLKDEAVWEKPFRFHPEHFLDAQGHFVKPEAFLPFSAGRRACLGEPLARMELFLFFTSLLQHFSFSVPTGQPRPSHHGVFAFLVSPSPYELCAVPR
CYP2C9, sequence (P11712 whole entry): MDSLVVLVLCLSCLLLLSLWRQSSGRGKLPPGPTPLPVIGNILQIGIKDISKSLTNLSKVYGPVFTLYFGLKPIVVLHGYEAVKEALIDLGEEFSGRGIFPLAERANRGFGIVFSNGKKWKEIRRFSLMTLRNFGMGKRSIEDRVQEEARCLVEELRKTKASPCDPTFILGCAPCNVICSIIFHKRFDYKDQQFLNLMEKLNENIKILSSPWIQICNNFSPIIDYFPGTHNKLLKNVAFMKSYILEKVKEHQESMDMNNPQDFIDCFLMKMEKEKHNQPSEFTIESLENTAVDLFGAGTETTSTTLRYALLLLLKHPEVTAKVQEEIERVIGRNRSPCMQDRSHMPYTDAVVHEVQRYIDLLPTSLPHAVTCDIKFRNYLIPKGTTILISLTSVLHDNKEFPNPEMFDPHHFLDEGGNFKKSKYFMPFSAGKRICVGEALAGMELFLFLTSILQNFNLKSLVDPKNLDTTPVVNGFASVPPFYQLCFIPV

## OCc1ncc2n1-c1ccc(Cl)cc1C(c1ccccc1F)=NC2 [1‐OH‐midazolam]
[1]
  AUC0-t, arithmetic mean (SD): 52.1 (29.7) ng·h/mL
  AUC0-t, geometric mean (GCV%): 47.2 (43.1) ng·h/mL
  AUC, arithmetic mean (SD): 54.1 (31.6) ng·h/mL
  AUC, geometric mean (GCV%): 48.8 (43.6) ng·h/mL
  Cmax, arithmetic mean (SD): 26.6 (12.0) ng/mL
  Cmax, geometric mean (GCV%): 24.1 (47.8) ng/mL
  t1/2, arithmetic mean (SD): 5.14 (2.22) h
  t1/2, geometric mean (GCV%): 4.64 (50.0) h
  tmax, median (range): 0.50 (0.25‐0.55) h
CYP3A4
  AUC0-t ratio (90%CI), geometric least-squares means: 110 (104‐116) %
  AUC ratio (90%CI), geometric least-squares means: 110 (103‐116) %
  Cmax ratio (90%CI), geometric least-squares means: 103 (87.2‐122) %

## COc1ccc2[nH]c([S+]([O-])Cc3ncc(C)c(OC)c3C)nc2c1 (centres unmarked) [omeprazole, reference compound]
CYP1A2 mRNA; positive control
  maximal increase in CYP1A2 mRNA levels relative to vehicle control: 32.0 fold

## CCC1(c2ccccc2)C(=O)NC(=O)NC1=O [phenobarbital]
CYP2B6 mRNA
  maximal increase in CYP2B6 mRNA levels relative to vehicle control: 17.0 fold

## Cc1ncc2n1-c1ccc(Cl)cc1C(c1ccccc1F)=NC2 [Midazolam, midazolam, reference compound]
[1]
  tmax, median (range): 0.50 (0.25‐0.55) h
Safety and tolerability; healthy volunteers
  somnolence: 27/28
  volunteers reporting at least 1 AE: 27/28
CYP3A4
  AUC0-t ratio (90%CI), geometric least-squares means: 106 (100‐113) %
  AUC ratio (90%CI), geometric least-squares means: 107% and 107 (101‐113) %
  Cmax ratio (90%CI), geometric least-squares means: 104% and 104 (89.6‐122) %

## Clc1ccc(-c2nc3sccn3c2C=NOCc2ccc(Cl)c(Cl)c2)cc1 [CITCO, 6‐[4‐chlorophenyl]imidazo[2,1‐b][1,3]thiazole‐5‐carbaldehyde O‐[3,4‐dichlorobenzyl]oxime]
CYP2B6 mRNA
  maximal increase in CYP2B6 mRNA levels relative to vehicle control: 13.2 fold

## CN1Cc2c(Cl)cc(Cl)cc2[C@H](c2cccc(S(=O)(=O)NCCOCCOCCNC(=O)NCCCCNC(=O)NCCOCCOCCNS(=O)(=O)c3cccc([C@@H]4CN(C)Cc5c(Cl)cc(Cl)cc54)c3)c2)C1 [Tenapanor]
[2]
  serum tenapanor: below the limit of quantification
CYP1A2 mRNA; [3]
  induction of CYP1A2 mRNA expression: did not induce
CYP2C8
  IC50: 10.4 ± 3 µM
CYP3A4 mRNA; 1 of 4 experiments
  CYP3A4 mRNA induction as % of the positive control response: 16.8%
  induction of CYP3A4 mRNA expression: up to 5.85 fold
CYP3A4 mRNA; 3 of 4 experiments
  influence on CYP3A4 mRNA levels: not observed to influence
CYP2C9
  IC50: 14.2 ± 3.2 µM
CYP2B6
  IC50: 15.4 ± 7.5 µM
CYP1A2
  IC50 at 5 min: > 30 µM
CYP2B6 mRNA; [3]
  induction of CYP2B6 mRNA expression: did not induce
Safety and tolerability; healthy volunteers
  volunteers reporting at least 1 AE: 9/27
Safety and tolerability; [4]
  abdominal pain: 1 n
  abnormal gastrointestinal sounds: 2 n
  defecation urgency: 1 n
  dizziness: 2 n
  hypertrophy of tongue papillae: 1 n
Safety and tolerability; tenapanor 15 mg twice daily alone, of the 9 volunteers who reported AEs
  gastrointestinal disorders: 5 volunteers
CYP3A4/5
  IC50 at 5 min: 0.402 ± 0.032 µM
CYP2D6
  IC50: 3.26 ± 0.54 µM
HepaRG cells; 20 μM
  cytotoxicity to HepaRG cells: not
HepaRG cells; 50 μM
  cytotoxicity to HepaRG cells: cytotoxic
CYP2C19
  IC50: > 30 µM
CYP2C19; human liver microsomes, S-mephenytoin 35 μM to 4-OH-mephenytoin
  Tenapanor IC50 (n = 3): No IC50 could be determined

## Cc1ncc2n1-c1ccc(Cl)cc1C(c1ccccc1F)=NC2O (centres unmarked) [4‐OH‐midazolam]
[1]
  AUC0-t, arithmetic mean (SD): 5.65 (1.50) ng·h/mL
  AUC0-t, geometric mean (GCV%): 5.47 (26.9) ng·h/mL
  AUC, arithmetic mean (SD): 6.14 (1.56) ng·h/mL
  AUC, geometric mean (GCV%): 5.96 (25.3) ng·h/mL
  Cmax, arithmetic mean (SD): 2.11 (0.757) ng/mL
  Cmax, geometric mean (GCV%): 1.99 (37.6) ng/mL
  t1/2, arithmetic mean (SD): 2.48 (0.820) h
  t1/2, geometric mean (GCV%): 2.37 (30.2) h
  tmax, median (range): 0.50 (0.25‐1.02) h
CYP3A4
  AUC0-t ratio (90%CI), geometric least-squares means: 106 (99.1‐113) %
  AUC ratio (90%CI), geometric least-squares means: 105 (98.7‐111) %
  Cmax ratio (90%CI), geometric least-squares means: 105 (90.5‐122) %
